Source: ChEMBL document CHEMBL4689842, “EUbOPEN Chemogenomics Library wave 1” (2021)

Tested on: Fibroblast
Test: Multiplex assay against human fibroblast
Format: toxicity, cell-based
How it was run: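 Values for tubulin, mitochondrial-mass and membrane-permeability phenotypes are per cents of cells with healthy nuclei. These cells were identified by CellPathfinder machine-learning gating of live cells that had been stained at seeding with Hoechst33342, BioTracker Green Microtubule Cytoskeleton Dye, MitoTracker Red and Annexin V Alexa Fluor 680 and imaged on a CQ1 microscope at 37°C and 5% CO2 after compound addition. The gating first set Hoechst high-intensity objects apart from normal cells, then split normal cells into healthy, pyknosed or fragmented nuclei, and pyknosed cells into mitotic or apoptotic.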

[1] = 12 h, 1 µM, compound concentration 1 uM, replicate 1
[2] = 12 h, 1 µM, compound concentration 1 uM, replicate 2
[3] = 12 h, 10 µM, compound concentration 10 uM, replicate 1
[4] = 12 h, 10 µM, compound concentration 10 uM, replicate 2
[5] = 24 h, 1 µM, compound concentration 1 uM, replicate 1
[6] = 24 h, 1 µM, compound concentration 1 uM, replicate 2
[7] = 24 h, 10 µM, compound concentration 10 uM, replicate 1
[8] = 24 h, 10 µM, compound concentration 10 uM, replicate 2
[9] = 48 h, 1 µM, compound concentration 1 uM, replicate 1
[10] = 48 h, 1 µM, compound concentration 1 uM, replicate 2
[11] = 48 h, 10 µM, compound concentration 10 uM, replicate 1
[12] = 48 h, 10 µM, compound concentration 10 uM, replicate 2

COC(=O)C1=C(C)NC(C)=C(C(=O)OCCCN2CCC(c3ccccc3)(c3ccccc3)CC2)[C@H]1c1cccc([N+](=O)[O-])c1 [NIGULDIPINE]
Population Apoptotic (%) [1]: 65%
Population Fragmented Nuclei (%) [1]: 17%
Population Healthy Nuclei (%) [1]: 45%
Population Hoechst High Intensity Objects (%) [1]: 12%
Population Membrane Permeable-Phenotype (%) [1]: 2%
Population Mitochondria Different-Phenotype (%) [1]: 85%
Population Mitotic Cells (%) [1]: 34%
Population Normal (%) [1]: 87%
Population Pyknosed Nuclei (%) [1]: 36%
Population Tubulin-Different-Phenotype (%) [1]: 100%
Total Cell Count [1]: 99
Population Apoptotic (%) [2]: 91%
Population Fragmented Nuclei (%) [2]: 6%
Population Healthy Nuclei (%) [2]: 78%
Population Hoechst High Intensity Objects (%) [2]: 9%
Population Membrane Permeable-Phenotype (%) [2]: 66%
Population Mitochondria Different-Phenotype (%) [2]: 100%
Population Mitotic Cells (%) [2]: 8%
Population Normal (%) [2]: 90%
Population Pyknosed Nuclei (%) [2]: 15%
Total Cell Count [2]: 945
Population Apoptotic (%) [3]: 65%
Population Fragmented Nuclei (%) [3]: 19%
Population Healthy Nuclei (%) [3]: 10%
Population Hoechst High Intensity Objects (%) [3]: 16%
Population Membrane Permeable-Phenotype (%) [3]: 63%
Population Mitochondria Different-Phenotype (%) [3]: 18%
Population Mitotic Cells (%) [3]: 34%
Population Normal (%) [3]: 83%
Population Pyknosed Nuclei (%) [3]: 69%
Population Tubulin-Different-Phenotype (%) [3]: 72%
Total Cell Count [3]: 124
Population Apoptotic (%) [4]: 76%
Population Fragmented Nuclei (%) [4]: 67%
Population Healthy Nuclei (%) [4]: 3%
Population Hoechst High Intensity Objects (%) [4]: 12%
Population Membrane Permeable-Phenotype (%) [4]: 100%
Population Mitochondria Different-Phenotype (%) [4]: 50%
Population Mitotic Cells (%) [4]: 23%
Population Normal (%) [4]: 87%
Population Pyknosed Nuclei (%) [4]: 29%
Population Tubulin-Different-Phenotype (%) [4]: 100%
Total Cell Count [4]: 87
Population Apoptotic (%) [5]: 76%
Population Fragmented Nuclei (%) [5]: 25%
Population Healthy Nuclei (%) [5]: 53%
Population Hoechst High Intensity Objects (%) [5]: 13%
Population Membrane Permeable-Phenotype (%) [5]: 7%
Population Mitochondria Different-Phenotype (%) [5]: 85%
Population Mitotic Cells (%) [5]: 23%
Population Normal (%) [5]: 86%
Population Pyknosed Nuclei (%) [5]: 20%
Population Tubulin-Different-Phenotype (%) [5]: 90%
Total Cell Count [5]: 117
Population Apoptotic (%) [6]: 77%
Population Fragmented Nuclei (%) [6]: 7%
Population Healthy Nuclei (%) [6]: 65%
Population Hoechst High Intensity Objects (%) [6]: 5%
Population Membrane Permeable-Phenotype (%) [6]: 96%
Population Mitochondria Different-Phenotype (%) [6]: 100%
Population Mitotic Cells (%) [6]: 22%
Population Normal (%) [6]: 94%
Population Pyknosed Nuclei (%) [6]: 27%
Population Tubulin-Different-Phenotype (%) [6]: 100%
Total Cell Count [6]: 948
Population Apoptotic (%) [7]: 79%
Population Fragmented Nuclei (%) [7]: 29%
Population Healthy Nuclei (%) [7]: 10%
Population Hoechst High Intensity Objects (%) [7]: 22%
Population Membrane Permeable-Phenotype (%) [7]: 27%
Population Mitochondria Different-Phenotype (%) [7]: 27%
Population Mitotic Cells (%) [7]: 20%
Population Normal (%) [7]: 77%
Population Pyknosed Nuclei (%) [7]: 59%
Population Tubulin-Different-Phenotype (%) [7]: 54%
Total Cell Count [7]: 135
Population Apoptotic (%) [8]: 100%
Population Fragmented Nuclei (%) [8]: 40%
Population Healthy Nuclei (%) [8]: 25%
Population Hoechst High Intensity Objects (%) [8]: 11%
Population Membrane Permeable-Phenotype (%) [8]: 100%
Population Mitochondria Different-Phenotype (%) [8]: 100%
Population Mitotic Cells (%) [8]: 0%
Population Normal (%) [8]: 88%
Population Pyknosed Nuclei (%) [8]: 33%
Population Tubulin-Different-Phenotype (%) [8]: 100%
Total Cell Count [8]: 85
Population Apoptotic (%) [9]: 80%
Population Fragmented Nuclei (%) [9]: 47%
Population Healthy Nuclei (%) [9]: 44%
Population Hoechst High Intensity Objects (%) [9]: 11%
Population Membrane Permeable-Phenotype (%) [9]: 1%
Population Mitochondria Different-Phenotype (%) [9]: 70%
Population Mitotic Cells (%) [9]: 20%
Population Normal (%) [9]: 88%
Population Pyknosed Nuclei (%) [9]: 7%
Population Tubulin-Different-Phenotype (%) [9]: 80%
Total Cell Count [9]: 143
Population Apoptotic (%) [10]: 0%
Population Fragmented Nuclei (%) [10]: 61%
Population Healthy Nuclei (%) [10]: 38%
Population Hoechst High Intensity Objects (%) [10]: 21%
Population Membrane Permeable-Phenotype (%) [10]: 0%
Population Mitochondria Different-Phenotype (%) [10]: 71%
Population Mitotic Cells (%) [10]: 0%
Population Normal (%) [10]: 78%
Population Pyknosed Nuclei (%) [10]: 0%
Population Tubulin-Different-Phenotype (%) [10]: 86%
Total Cell Count [10]: 126
Population Apoptotic (%) [11]: 82%
Population Fragmented Nuclei (%) [11]: 48%
Population Healthy Nuclei (%) [11]: 22%
Population Hoechst High Intensity Objects (%) [11]: 28%
Population Membrane Permeable-Phenotype (%) [11]: 31%
Population Mitochondria Different-Phenotype (%) [11]: 22%
Population Mitotic Cells (%) [11]: 17%
Population Normal (%) [11]: 71%
Population Pyknosed Nuclei (%) [11]: 29%
Population Tubulin-Different-Phenotype (%) [11]: 27%
Total Cell Count [11]: 138
Population Apoptotic (%) [12]: 90%
Population Fragmented Nuclei (%) [12]: 68%
Population Healthy Nuclei (%) [12]: 17%
Population Hoechst High Intensity Objects (%) [12]: 31%
Population Membrane Permeable-Phenotype (%) [12]: 57%
Population Mitochondria Different-Phenotype (%) [12]: 64%
Population Mitotic Cells (%) [12]: 9%
Population Normal (%) [12]: 68%
Population Pyknosed Nuclei (%) [12]: 13%
Population Tubulin-Different-Phenotype (%) [12]: 21%
Total Cell Count [12]: 115
